MC4R barr agon – activates human MC4R beta-arrestin recruitment; P32245; U2OS MC4R beta-arrestin complementation, luminescence; percent of melanotan II response, DMSO zero; activation, % at 8.9 µM; actives 0.98% (n = 360,000);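 active means activation above a per-plate cutoff, the mean activation of sample wells on that plate plus 3 SD, cut at about 8% in these data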
ABCB6 inh MLPCN – inhibitors of human ABC transporter ABCB6 | Q9NP58 | actives 0.19% (n = 360,000) | K562-ABCB6 porphyrin accumulation, flow cytometry, 1 h; hits give low values | AID 602162 | fluorescence ratio to DMSO, % at 10 µM;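 active means fluorescence ratio to DMSO below 75%, the collection mean minus 3 SD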;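 further: signal is porphyrin accumulated inside mitochondria; lower ratio means ABCB6 inhibition with less porphyrin fluorescence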
Target sequence (Q9NP58 whole entry, looked up): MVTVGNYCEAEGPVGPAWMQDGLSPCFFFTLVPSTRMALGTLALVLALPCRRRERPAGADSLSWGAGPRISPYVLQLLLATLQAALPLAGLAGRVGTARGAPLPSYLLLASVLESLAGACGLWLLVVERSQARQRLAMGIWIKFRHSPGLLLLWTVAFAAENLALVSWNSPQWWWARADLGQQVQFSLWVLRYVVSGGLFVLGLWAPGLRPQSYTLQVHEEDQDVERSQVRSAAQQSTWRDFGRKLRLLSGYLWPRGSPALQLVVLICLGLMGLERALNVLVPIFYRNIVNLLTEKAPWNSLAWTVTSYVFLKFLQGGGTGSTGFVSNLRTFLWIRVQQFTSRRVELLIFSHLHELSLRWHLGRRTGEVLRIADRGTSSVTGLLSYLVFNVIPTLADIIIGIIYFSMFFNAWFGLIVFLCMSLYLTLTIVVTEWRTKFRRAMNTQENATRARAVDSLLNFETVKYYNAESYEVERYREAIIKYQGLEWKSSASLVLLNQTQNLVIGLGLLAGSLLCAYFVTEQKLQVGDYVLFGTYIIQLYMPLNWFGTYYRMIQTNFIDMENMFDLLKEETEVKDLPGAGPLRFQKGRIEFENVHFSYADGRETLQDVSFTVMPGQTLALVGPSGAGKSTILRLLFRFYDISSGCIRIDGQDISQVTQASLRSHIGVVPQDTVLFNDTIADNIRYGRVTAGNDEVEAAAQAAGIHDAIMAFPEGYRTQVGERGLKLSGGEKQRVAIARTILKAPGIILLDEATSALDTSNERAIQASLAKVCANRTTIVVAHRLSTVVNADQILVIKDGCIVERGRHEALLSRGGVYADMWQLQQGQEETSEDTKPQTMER
MC4R antag cAMP – human MC4R antagonism in cAMP assay. MC4R-expressing cells, MTII-stimulated cAMP, LANCE TR-FRET. inhibition, % at 6.5 µM. actives 0.48% (n = 360,000). AID 540295;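 active means inhibition above its plate's cutoff, the mean of tested wells on that plate plus 3 SD, cut at about 29% in these data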
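system = U2OS cells with stable human MC4R expression | also added = Melanotan II challenge after compound preincubation | dosing = one concentration, 6.5 µM nominal | incubation = compound 30 min, challenge 1 h, detection 1 h | measured by = TR-FRET with Eu-cAMP and labeled anti-cAMP, 671 nm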
TbMetRS inhib – Trypanosoma brucei MetRS inhibition | purified T. brucei MetRS, ATP depletion, Kinase-Glo luminescence | inhibition, % at 11.9 µM | actives 0.4% (n = 360,000);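 active means inhibition above a per-plate cutoff of the control wells' mean inhibition plus 3 SD, cut at about 5.5% in these data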
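Measured by: Kinase-Glo luciferase luminescence reporting remaining unconsumed ATP. Material: purified T. brucei MetRS enzyme. Doses: 11.9 µM compound single dose, 0.9% DMSO. Medium: HEPES buffer containing pyrophosphatase, BSA, spermine, DTT. Times: 15 min preincubation, 2 h reaction, all 25 °C. Reagent: methionine, ATP and bulk E. coli tRNA.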
Exocytosis inh – blocks lytic granule exocytosis. TALL-104 LAMP-1 surface exposure, flow cytometry; cells stimulated with thapsigargin and PMA. inhibition, % at 10 µM. actives 0.66% (n = 360,000). AID 651702;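 active means inhibition above about 55%, limit read from the data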
iPSC survival up – increases survival of single human iPS cells. actives 0.044% (n = 360,000). survival enhancement, % at 20 µM. hiPSC single-cell survival, ATPlite luminescence; 100% = ROCK inhibitor wells, 0% = DMSO; in the data active means survival enhancement above about 18%;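 further: cells exposed to compounds for 16 hours before the ATP read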
Granule exo CP1 – lytic granule exocytosis inhibition; shares compounds with Exocytosis inh; TALL-104 cells, LAMP-1 externalization, flow cytometry; stimulated with PMA plus thapsigargin; inhibition, % at 10 µM; actives 11% (n = 1,500); AID 651954; in the data active means inhibition above about 60%
Each line names hits and unclear results; the compound was inactive in the other large screens (follow-up assays come after a bar, where shown). Rows were chosen to be rich in hits. Some 2.6% of all compounds tested hit in one or more screens of this group.

O=C1C(=O)N(C/C=C/c2ccccc2)c2ccccc21	Exocytosis inh 62 | Granule exo CP1 inactive
CCOc1ccc(NC(=O)CSc2cn[nH]n2)cc1	none
CCC(C)(C)NC(=O)C(c1cccc(OC)c1OC)N(Cc1ccc(OC)cc1)C(=O)CCC(=O)Nc1cc(C)on1 (centres undefined)	none
Cc1ccc(C(=O)NCCc2ccc(S(=O)(=O)N3CCCC3)cc2)cc1	Exocytosis inh 64 | Granule exo CP1 inactive
CCc1nnc(NC(=O)[C@@H](NS(=O)(=O)c2ccc3c(c2)OCCO3)C(C)C)s1	Exocytosis inh 58 | Granule exo CP1 inactive
Cc1cccc(NC(=O)CN2C(=O)N/C(=C/c3ccc(C)o3)C2=O)c1	Exocytosis inh 85 | Granule exo CP1 inactive
COc1cccc(Sc2nc(-c3ccccc3)ncc2S(C)(=O)=O)c1	Exocytosis inh 65 | Granule exo CP1 inactive
Cn1nc(C(F)(F)F)c2cc(C(=O)Nc3ccc(C(F)(F)F)cc3)sc21	Exocytosis inh 86 | Granule exo CP1 inactive
COc1cc(NC(=O)c2ccccc2OCc2ccccc2)cc(OC)c1OC	Exocytosis inh 84 | Granule exo CP1 inactive
CCC(=O)N1CCc2cc(Br)cc(S(=O)(=O)N(C)c3ccc(OC)cc3)c21	Exocytosis inh 74 | Granule exo CP1 inactive
O=C(Nc1ccc(-n2ccc(C(F)(F)F)n2)cc1)Nc1cccc(Cl)c1	none
COc1ccc(-n2c(SCC(=O)NCC3CCCO3)nc3n[nH]c(C)c3c2=N)cc1 (centres undefined)	none
C=CCN(CC=C)C(=S)NC(=O)/C=C/c1ccccc1	none
COc1ccccc1CCN1CCCC(CN(C)CC(C)(C)CO)C1 (centres undefined)	Exocytosis inh 62 | Granule exo CP1 inactive
CCCN1CCC(NCc2cn(C)nc2-c2ccc(Oc3ccccc3)cc2)CC1	Exocytosis inh 77 | Granule exo CP1 inactive
O=C(CSc1nc2ccc(Cl)cc2[nH]1)NC1CCCc2ccccc21 (centres undefined)	none
COc1ccccc1CNC(=O)C(NC(=O)Nc1ccccc1)C(C)C (centres undefined)	none
CCCn1c(SCC(=O)c2c[nH]c3ccccc23)nnc1-c1ccncc1	none
CC1C(=O)C(C)C(c2ccccc2F)NC1c1ccccc1F (centres undefined)	none
CCOC(=O)[C@]12CCC=C1N(Cc1ccco1)C(=O)[C@H](CC(=O)NCCCN1CCCC1=O)C2	none (no result: MC4R barr agon, MC4R antag cAMP)
COc1cc(CNCCCN2CCOCC2)cc(Br)c1OCc1ccc(Cl)cc1	Exocytosis inh 58 | Granule exo CP1 inactive
O=C1CC/C=C\C[C@@H](CC(=O)N(CCO)Cc2ccccc2)C(=O)N[C@H](Cc2ccccc2)CO1	Exocytosis inh 81 | Granule exo CP1 inactive
O=S(=O)(Nc1cccc(S(=O)(=O)N2CCCCCC2)c1)c1ccccc1	Exocytosis inh 74 | Granule exo CP1 inactive
Cc1c(C(=O)N(C)C2CCCCC2)sc2ncnc(N3CCN(c4ccccc4F)CC3)c12	Exocytosis inh 85 | Granule exo CP1 inactive
Cc1ccnc(NC(=O)C2CCN(S(=O)(=O)c3ccc(C)c(C)c3)CC2)c1	Exocytosis inh 65 | Granule exo CP1 inactive
O=C(c1ccc([N+](=O)[O-])cc1)N(Cc1ccc(Cl)cc1Cl)N1C(=O)CCCC1=O	none
CCc1c(C)c(C#N)c2nc3ccccc3n2c1Nc1c(C)n(C)n(-c2ccccc2)c1=O	Exocytosis inh 64 | Granule exo CP1 inactive
CCOc1ccc(CN(C)CC(O)COC(c2ccc(OC)cc2)c2ccc(OC)cc2)cc1 (centres undefined)	Exocytosis inh 69 | Granule exo CP1 inactive
Cc1ccc(NC(=O)CN2C(=O)N/C(=C/c3ccc(C)o3)C2=O)cc1	none
O=C1c2cccnc2-c2ncccc21	none
COC(=O)[C@@H]1C[C@@]2(O)[C@H](O)[C@H](O)[C@H](O)C[C@H]2N1Cc1cccc2ccccc12	Exocytosis inh 70 | Granule exo CP1 inactive
CC(=O)c1sc(NC(=O)CSC(C)C(=O)Nc2cc(C)on2)nc1-c1ccccc1 (centres undefined)	none
Cc1ccc2nc3c(c(Nc4ccc(O)cc4)c2c1)CCC3	Exocytosis inh 61 | Granule exo CP1 inactive
O=C(NCc1cccs1)C1CCCN(c2nc3ccccc3o2)C1 (centres undefined)	none
O=C(NCC1CCCO1)C1CCCN1C(=O)Nc1ccccc1[N+](=O)[O-] (centres undefined)	none
CSCCC(NC(=O)c1ccc([N+](=O)[O-])cc1Cl)C(=O)OCC(=O)NC(=O)CN1CCCC1=O (centres undefined)	none
CCCCn1c(N2CCC(Cc3ccccc3)CC2)nc2c1c(=O)[nH]c(=O)n2C	Exocytosis inh 88 | Granule exo CP1 inactive
O=C(NCc1ccccc1Cl)c1ccc2nc([C@H]3C[C@H](O)[C@@H](CO)O3)[nH]c2c1	none
CC1CC(C)CN(C(=O)Cn2nnc(-c3ccccc3)n2)C1 (centres undefined)	none
Cc1ccc2c(c1)c1c(n2CC(O)CN2CCCCCC2)CCCC1 (centres undefined)	none
COc1ccc(-c2ccc(CCC(=O)O)n2-c2ccccc2OC)cc1	Exocytosis inh 67 | Granule exo CP1 inactive
O=C(CSc1ccccc1Cl)NC1CCCc2ccccc21 (centres undefined)	none
CCOc1cccc(-c2nnc3n2N=C(c2cc(OC)ccc2OC)CS3)c1	Exocytosis inh 75 | Granule exo CP1 inactive
COc1ccc(S(=O)(=O)N2CCCC(C(=O)NCC3CCCO3)C2)cc1OC (centres undefined)	none
Cc1cc(F)ccc1S(=O)(=O)Nc1ccccc1C(=O)Nc1ccccc1-c1nc2ccccc2[nH]1	Exocytosis inh 90 | Granule exo CP1 94
COc1ccc(CN(C)CC(O)COc2ccc(-c3ccccc3)cc2)cc1OC (centres undefined)	Exocytosis inh 63 | Granule exo CP1 inactive
CCc1cccc2c(C(=O)C(NCCOC)c3ccccc3)c[nH]c12 (centres undefined)	Exocytosis inh 66 | Granule exo CP1 inactive
Cc1ccc(CNC(=O)c2ccc(S(=O)(=O)N3CCCCCC3)cc2)cc1	none
Cc1cc(NC(C)c2ccccc2)n2ncc(-c3ccccc3)c2n1 (centres undefined)	Exocytosis inh 95 | Granule exo CP1 inactive
COc1cc(CN(C)CC2CCCN(CCc3cccc(C(F)(F)F)c3)C2)ccc1O (centres undefined)	Exocytosis inh 56 | Granule exo CP1 inactive
O=C(COC(=O)c1ccc(F)cc1F)Nc1ccc(S(=O)(=O)N2CCOCC2)cc1	none
CCN1C(Nc2ccccc2)=NC[C@@H]1Cc1ccccc1	none
CCCCN(CCCC)c1nc(-c2ccncc2)nc2ccccc12	Exocytosis inh 93 | Granule exo CP1 68

Screens: PubChem BioAssay, several laboratories
